Results published in ChEMBL document CHEMBL3994584, “Identification of novel fluorescent probes preventing PrPSc replication in prion diseases” (Eur J Med Chem, 2017).
pEC50: −log10 of the molar value.

Experiment: Antiprion activity against mouse prion protein RML infected mouse ScN2a cells assessed as reduction in proteinase K-resistant PrPSc level incubated for 5 days followed by proteinase K digestion by Western blot method
Details: 120 h; for pEC50: read-out: EC50; for EC50: read-out: pEC50 (converted)
Summary of the method: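 RML-infected ScN2a cells were treated with 0.1, 1 and 10 μM for 5 days, with DMSO ≤0.1% final. Lysates (500 μg protein) were digested with 10 μg PK for 1 h at 37 °C, stopped with 2 mM PMSF and ultracentrifuged. Pellets were run on SDS-PAGE and immunoblotted with anti-PrP Fab W226, with ECL detection. Densitometry gave PK-resistant PrPSc over total PrP, with untreated set to 100%. Three independent experiments.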

| Compound | pEC50 | EC50 [nM] |
| --- | --- | --- |
| Cc1cccc(Nc2nc(-c3ccc(N4CCN(C)CC4)cc3)cs2)n1 | 6.08 | 832 |
| COc1ccc(-c2csc(Nc3ncccc3C)n2)cc1OC | 5.14 | 7240 |
| Cc1cccc(Nc2nc(-c3ccc(-c4ccc(N5CCN(C)CC5)nc4)cc3)cs2)n1 | 7.02 | 95.5 |
| Cc1ccnc(Nc2nc(-c3ccncc3)cs2)c1 | 5.31 | 5010 |
| Cc1cccc(Nc2nc(-c3ccc(-c4ccnn4C)cc3)cs2)n1 | 7.05 | 89.1 |
| COc1ccc(-c2csc(Nc3ccc4ccccc4n3)n2)cc1 | 6.47 | 339 |
| COc1ccc(-c2csc(Nc3cc(C)ccn3)n2)cc1OC | 6.00 | 1000 |
| Cc1cccc(Nc2nc(-c3ccc(-c4cc[n+]([O-])cc4)cc3)cs2)n1 | 6.25 | 562 |
| Cc1ccnc(Nc2nc(-c3cc(-c4ccccc4)no3)cs2)c1 | 5.90 | 1260 |
| COc1ccc(-c2csc(Nc3ncccn3)n2)cc1OC | 5.40 | 3980 |
| Cc1cccc(Nc2nc(-c3ccc(N4CCOCC4)cc3)cs2)n1 | 7.29 | 51.3 |
| Cc1ccc(Nc2nc(-c3ccccn3)cs2)nc1 | 6.07 | 851 |
| COc1ccc(Nc2nc(-c3cc(-c4ccccc4)no3)cs2)nc1 | 6.64 | 229 |
| Cc1cccc(Nc2nc(-c3ccc(-c4ccnc(OC(C)C)c4)cc3)cs2)n1 | 5.55 | 2820 |
| O=C(Nc1nc(-c2ccc(-c3ccncc3)cc2)cs1)C1CC1 | 6.76 | 174 |
| COCC(=O)Nc1nc(-c2ccc(-c3ccccc3)cc2)cs1 | 5.80 | 1580 |
| Cc1cccc(Nc2nc(-c3ccc(-c4cccnc4)cc3)cs2)n1 | 7.17 | 69.2 |
| Cc1cccc(Nc2nc(-c3ccc(-c4ccnc(N(C)C)c4)cc3)cs2)n1 | 6.91 | 123 |
| Cc1ccc(Nc2nc(-c3ccc(-c4ccccn4)s3)cs2)nc1 | 5.91 | 1230 |
| NS(=O)(=O)c1ccc(Nc2nc(-c3ccc(O)c(O)c3)cs2)cc1 | 4.87 | 13500 |
| O=C(CN1CCCC1)Nc1ccc(Cc2ccc(NC(=O)CN3CCCC3)cc2)cc1 | 5.87 | 1350 |

| Compound | pEC50 | EC50 [nM] |
| --- | --- | --- |
| Cc1cccc(Nc2nc(-c3ccncc3)cs2)n1 | 6.00 | 1000 |
| c1ccc(-c2csc(Nc3ccc4ccccc4n3)n2)cc1 | 5.51 | 3090 |
| COc1ccc(-c2csc(Nc3ccc4ccccc4n3)n2)cc1OC | 6.37 | 427 |
| Cc1cccc(Nc2nc(-c3ccc(-c4ccc[n+]([O-])c4)cc3)cs2)n1 | 6.69 | 204 |
| COc1ccc(-c2csc(Nc3ccncc3)n2)cc1OC | 5.20 | 6460 |
| Cc1cccc(Nc2nc(-c3cc4ccccc4o3)cs2)n1 | 5.84 | 1450 |
| c1cc(-c2csc(Nc3ccc(-c4cnco4)cc3)n2)ccn1 | 6.91 | 123 |
| COc1ccc(-c2csc(Nc3ccccn3)n2)cc1OC | 5.91 | 1230 |
| c1ccc(-c2cc(-c3csc(Nc4ccncc4)n3)on2)cc1 | 5.35 | 4470 |
| Cc1cccc(Nc2nc(-c3ccc(-c4ccc(OC(C)C)nc4)cc3)cs2)n1 | 5.23 | 5890 |
| COc1ccc(-c2ccc(-c3csc(Nc4cccc(C)n4)n3)cc2)cn1 | 6.85 | 141 |
| COc1ccc(-c2csc(Nc3ccc(C)cn3)n2)cc1 | 5.52 | 3020 |
| COc1ccc(-c2csc(N(C(C)=O)c3ccc4ccccc4n3)n2)cc1OC | 7.09 | 81.3 |
| COc1ccc(-c2csc(Nc3cnccn3)n2)cc1OC | 4.81 | 15500 |
| Cc1cc(-c2ccc(-c3csc(Nc4cccc(C)n4)n3)cc2)ccn1 | 6.40 | 398 |
| Cc1cccc(Nc2nc(-c3ccc(-c4ccncc4)cc3)cs2)n1 | 7.06 | 87.1 |
| c1ccc2nc(Nc3nc(-c4cc5ccccc5o4)cs3)ccc2c1 | 6.04 | 912 |
| Cc1ccc(Nc2nc(-c3cccc(C#N)c3)cs2)nc1 | 5.64 | 2290 |
| CN(C)c1ccncc1-c1ccc(-c2csc(NC(=O)C3CC3)n2)cc1 | 6.96 | 110 |
| COc1ccc(-c2csc(N(C)c3ccc4ccccc4n3)n2)cc1OC | 6.85 | 141 |
| Cc1cccc(Nc2nc(-c3ccc(-c4ccnc(N5CCN(C)CC5)c4)cc3)cs2)n1 | 6.12 | 759 |
